Measurements published in ChEMBL document CHEMBL1129459, “Studies on disease-modifying antirheumatic drugs: synthesis of novel quinoline and quinazoline derivatives and their anti-inflammatory effect” (1996).

Key:
Format in all cases: functional
Rattus norvegicus [1] = assay: Inhibitory effect of 12.5 mg/Kg orally administered compound against swelling of right hand paw as a measure of anti-inflammatory activity; details: po
Rattus norvegicus [2] = species on record: Rattus norvegicus; assay: Effective dose to inhibit the rat's left hand paw swelling by 50%.
In short: (§1)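 Adjuvant arthritis in male Lewis rats, 7 weeks old, n = 7. Rats were sensitized intradermally in the right hind plantar site with 0.05 mL of 0.5% killed M. tuberculosis H37 RA in liquid paraffin. Compound in 0.5% methylcellulose was given p.o. once daily for 14 days, starting day 0. Left hind paw volume was measured on days 0 and 14. ED50 came from linear regression across three or four doses.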

Rattus norvegicus [3] = species on record: Rattus norvegicus; assay: Bone resorption inhibitory effect was evaluated as calcium released from bone into medium at 10 uM compound concentration, expressed as percent of control; set-up: scale not given: the % may be the effect or the level left
In short: (§2)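 Rat fetal long-bone (Raisz) assay. A pregnant Sprague–Dawley rat received 50 µCi 45Ca s.c. on gestation day 18. Fetal humeri (radii and ulnae) were taken the next day and cleaned of connective tissue and cartilage. Bones were preincubated 24 h at 37 °C, 5% CO2, in BGJb medium with 2 mg/mL BSA. They were then cultured 2 days with compound at 10 or 30 µM final. Read-out was 45Ca released/(released + bone-retained) ×100, mean of five bones, as % of untreated same-litter controls.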

Rattus norvegicus [4] = assay: Inhibition of adjuvant induced swelling of rat right hind paw by 50 mg/kg p.o. administration.; details: route oral
Rattus norvegicus [5] = species on record: Rattus norvegicus; assay: Bone resorption inhibitory effect was evaluated as calcium released from bone into medium at 30 uM compound concentration, expressed as percent of control; set-up: scale not given: the % may be the effect or the level left; in short: as §2
Rattus norvegicus [6] = species on record: Rattus norvegicus; assay: Effective dose of compound to inhibit the rat's left hand paw swelling by 50%.; in short: as §1
Rattus norvegicus [7] = species on record: Rattus norvegicus; assay: Bone resorption inhibitory effect was evaluated as calcium released from bone into medium at 25 uM compound concentration, expressed as percent of control; set-up: scale not given: the % may be the effect or the level left

In the case of COc1ccc(-c2nc(Cn3ccnc3C)nc3cc(OC)c(OC)cc23)cc1OC, the inhibition in vivo at 12.5 mg/kg (Rattus norvegicus [1]) was under 50%.
For CCOC(=O)c1c(CCCn2cncn2)nc2cc(OC)c(OC)cc2c1-c1ccc(OC)c(OC)c1, the inhibition in vivo at 12.5 mg/kg (Rattus norvegicus [1]) was under 50%.
In the case of CCOC(=O)c1c(Cn2ccnc2CC)nc2cc(OC)c(OC)cc2c1-c1ccc(OC)c(OC)c1, the ED50 (Rattus norvegicus [2]) was 9.1 mg/kg.
COC(=O)c1c(CSc2nccn2C)nc2cc(OC)c(OC)cc2c1-c1ccc(OC)c(OC)c1 gave an Activity (Rattus norvegicus [3]) of 46% and an inhibition in vivo at 50 mg/kg (Rattus norvegicus [4]) of 67%.
Compound CCOC(=O)c1c(CSc2nccn2C)nc2cc(OC)c(OC)cc2c1-c1ccccc1 has an inhibition in vivo at 50 mg/kg (Rattus norvegicus [4]) of 31%.
CCOC(=O)c1c(CSc2nccn2CC)nc2cc(OC)c(OC)cc2c1-c1ccc(OC)c(OC)c1 was tested, and the inhibition in vivo at 50 mg/kg (Rattus norvegicus [4]) was 51%.
With CCOC(=O)c1c(Cn2ccnc2C)nc2cc(OC)c(OC)cc2c1-c1ccc(OC)c(OC)c1 the inhibition in vivo at 12.5 mg/kg (Rattus norvegicus [1]) was 55%.
CCOC(=O)c1c(CSc2nccn2C)nc2cc(OC)c(OC)cc2c1-c1ccc(Cl)cc1 showed an inhibition in vivo at 50 mg/kg (Rattus norvegicus [4]) of 41%.
With CCOC(=O)c1c(CSc2nccn2C)nc2ccccc2c1-c1ccc(OC)c(OC)c1 the inhibition in vivo at 50 mg/kg (Rattus norvegicus [4]) was 33%.
With CCOC(=O)c1c(CCc2nccn2C)nc2cc(OC)c(OC)cc2c1-c1ccc(OC)c(OC)c1 the ED50 (Rattus norvegicus [2]) was 14.7 mg/kg and the inhibition in vivo at 50 mg/kg (Rattus norvegicus [4]) was 75%.
With CCOC(=O)c1c(CSc2nccn2C)nc2cc(OCC)c(OCC)cc2c1-c1ccc(OC)c(OC)c1 the inhibition in vivo at 50 mg/kg (Rattus norvegicus [4]) was 59%.
CCOC(=O)c1c(CSc2nccn2C)nc2cc(OC)c(OC)cc2c1-c1ccc2c(c1)OCO2 was tested, and the inhibition in vivo at 50 mg/kg (Rattus norvegicus [4]) was 63%.
CCOC(=O)c1c(CSc2nccn2C)nc2cc3c(cc2c1-c1ccc(OC)c(OC)c1)OCCO3 showed an Activity (Rattus norvegicus [3]) of 66% and an inhibition in vivo at 50 mg/kg (Rattus norvegicus [4]) of 56%.
In the case of CCOC(=O)c1c(C[S+]([O-])c2nccn2C)nc2cc(OC)c(OC)cc2c1-c1ccc(OC)c(OC)c1 (centres undefined), the ED50 (Rattus norvegicus [2]) was 6.5 mg/kg and the inhibition in vivo at 12.5 mg/kg (Rattus norvegicus [1]) was 73%.
CCOC(=O)c1c(Cn2ccnc2)nc2cc(OC)c(OC)cc2c1-c1ccc(OC)c(OC)c1 gave an ED50 (Rattus norvegicus [2]) of 7.7 mg/kg and an inhibition in vivo at 12.5 mg/kg (Rattus norvegicus [1]) of 70%.
CCOC(=O)c1c(CSc2nccn2C)nc2cc(OC)c(OC)cc2c1-c1ccc(C)cc1 was tested, and the inhibition in vivo at 50 mg/kg (Rattus norvegicus [4]) was 67%.
With COc1ccc(-c2nc(CSc3nccn3C)nc3cc(OC)c(OC)cc23)cc1OC the inhibition in vivo at 50 mg/kg (Rattus norvegicus [4]) was under 50%.
With COc1ccc(-c2nc(Cn3cncn3)nc3cc(OC)c(OC)cc23)cc1OC the inhibition in vivo at 12.5 mg/kg (Rattus norvegicus [1]) was under 50%.
Compound COc1ccc(-c2nc(CCc3nccn3C)nc3cc(OC)c(OC)cc23)cc1OC has an inhibition in vivo at 50 mg/kg (Rattus norvegicus [4]) of 71%.
CCOC(=O)c1c(CSc2nccn2C)nc2cc(OC)c(OC)cc2c1-c1ccc(OC)c(OC)c1 gave an Activity (Rattus norvegicus [5]) of 57%, an ED50 (Rattus norvegicus [6]) of 25 mg/kg and an inhibition in vivo at 50 mg/kg (Rattus norvegicus [4]) of 60%.
Work on CCOC(=O)c1c(CSc2nncn2C)nc2cc(OC)c(OC)cc2c1-c1ccc(OC)c(OC)c1 yielded an ED50 (Rattus norvegicus [6]) of 11.6 mg/kg and an inhibition in vivo at 50 mg/kg (Rattus norvegicus [4]) of 66%.
Work on CCOC(=O)c1c(CS(=O)(=O)c2nccn2C)nc2cc(OC)c(OC)cc2c1-c1ccc(OC)c(OC)c1 yielded an inhibition in vivo at 50 mg/kg (Rattus norvegicus [4]) of 56%.
Work on CCOC(=O)c1c(CSc2ncc[nH]2)nc2cc(OC)c(OC)cc2c1-c1ccc(OC)c(OC)c1 yielded an inhibition in vivo at 50 mg/kg (Rattus norvegicus [4]) of 60%.
CCOC(=O)c1c(CSc2nccn2C)nc2cc(OC)c(OC)cc2c1-c1ccc(OC)cc1 gave an inhibition in vivo at 50 mg/kg (Rattus norvegicus [4]) of 64%.
Compound CCOC(=O)c1c(CSc2nccn2C)nc2ccc(OC)cc2c1-c1ccc(OC)cc1 has an Activity (Rattus norvegicus [3]) of 66% and an inhibition in vivo at 50 mg/kg (Rattus norvegicus [4]) of 45%.
Compound CCOC(=O)c1c(Cn2cncn2)nc2cc(OC)c(OC)cc2c1-c1ccc(OC)c(OC)c1 has an Activity (Rattus norvegicus [5]) of 59%, an ED50 (Rattus norvegicus [2]) of 2.6 mg/kg and an inhibition in vivo at 12.5 mg/kg (Rattus norvegicus [1]) of 65%.
COc1cc2c(OC)c3c(c(-c4ccc5c(c4)OCO5)c2cc1OC)C(=O)OC3 [JUSTICIDIN A] gave an Activity (Rattus norvegicus [7]) of 48% and an inhibition in vivo at 50 mg/kg (Rattus norvegicus [4]) of 10%.
